Measured values taken from ChEMBL document CHEMBL5696442, “Discovery of type II inhibitors of TGFβ-activated kinase 1 (TAK1) and mitogen-activated protein kinase kinase kinase kinase 2 (MAP4K2)” (J Med Chem, 2015).

Key:
[1] = target: Calcium/calmodulin-dependent protein kinase type II subunit delta (Homo sapiens) (UniProt Q13557); test: Inhibition of CaMK2d Lys1 labeling site in human A-375 cells at 0.5 uM by KiNativ Profiling analysis relative to control; assay type: cell-based
How it was run: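 Live A375 melanoma cells were treated with compound at 5 or 0.5 μM. The cells were then lysed, and the lysates were labeled with a lysine-reactive ATP or ADP-biotin acyl probe (KiNativ). Inhibition is the compound's protection of each kinase labeling-site peptide from probe labeling, relative to untreated control.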

Ephrin type-B receptor 4 = Ephrin type-B receptor 4 (Homo sapiens, UniProt P54760); test: Inhibition of EphB4 (unknown origin) ACT labeling site by KiNativ Profiling analysis
Sequence of Ephrin type-B receptor 4 (P54760 whole entry): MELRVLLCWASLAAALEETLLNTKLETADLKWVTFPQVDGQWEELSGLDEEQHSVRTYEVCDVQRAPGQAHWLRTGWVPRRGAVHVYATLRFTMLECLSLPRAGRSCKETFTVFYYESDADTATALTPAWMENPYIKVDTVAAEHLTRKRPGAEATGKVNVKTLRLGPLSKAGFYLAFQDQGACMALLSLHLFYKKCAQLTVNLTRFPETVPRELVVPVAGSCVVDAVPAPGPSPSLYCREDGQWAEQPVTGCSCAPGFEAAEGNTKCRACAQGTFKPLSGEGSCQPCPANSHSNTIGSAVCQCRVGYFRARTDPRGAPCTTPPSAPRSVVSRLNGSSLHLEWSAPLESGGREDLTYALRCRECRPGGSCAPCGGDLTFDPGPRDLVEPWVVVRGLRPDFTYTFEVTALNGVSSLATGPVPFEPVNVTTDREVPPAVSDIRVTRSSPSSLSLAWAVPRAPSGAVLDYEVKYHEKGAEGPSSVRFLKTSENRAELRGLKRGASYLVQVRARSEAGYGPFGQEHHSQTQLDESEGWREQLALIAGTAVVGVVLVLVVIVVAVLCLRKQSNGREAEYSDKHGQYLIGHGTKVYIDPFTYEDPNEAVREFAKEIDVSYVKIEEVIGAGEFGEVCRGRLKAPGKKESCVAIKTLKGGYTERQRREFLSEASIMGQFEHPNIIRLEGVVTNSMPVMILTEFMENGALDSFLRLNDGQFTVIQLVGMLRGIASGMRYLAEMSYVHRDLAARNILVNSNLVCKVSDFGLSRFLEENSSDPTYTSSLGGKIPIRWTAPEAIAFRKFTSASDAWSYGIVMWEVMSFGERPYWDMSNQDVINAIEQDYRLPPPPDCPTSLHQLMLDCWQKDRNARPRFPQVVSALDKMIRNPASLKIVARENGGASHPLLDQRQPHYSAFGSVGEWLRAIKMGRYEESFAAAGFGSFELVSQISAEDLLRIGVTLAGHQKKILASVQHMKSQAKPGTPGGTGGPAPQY

[2] = target: T1, Dual specificity mitogen-activated protein kinase kinase 3 (Homo sapiens) (UniProt P46734); test: Inhibition of MAP2K3 Lys2 labeling site in human A-375 cells at 0.05 uM by KiNativ Profiling analysis relative to control; assay type: cell-based
T1 sequence (whole entry): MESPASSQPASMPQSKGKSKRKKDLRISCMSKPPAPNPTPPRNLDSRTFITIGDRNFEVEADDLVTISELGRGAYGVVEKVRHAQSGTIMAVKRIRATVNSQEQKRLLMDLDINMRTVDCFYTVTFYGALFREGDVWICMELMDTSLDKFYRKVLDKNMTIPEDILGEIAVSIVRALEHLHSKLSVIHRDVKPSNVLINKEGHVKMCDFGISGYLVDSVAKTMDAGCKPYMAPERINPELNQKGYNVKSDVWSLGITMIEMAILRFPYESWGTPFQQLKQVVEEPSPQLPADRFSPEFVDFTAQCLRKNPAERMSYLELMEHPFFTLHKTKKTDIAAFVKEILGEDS

[3] = target: Misshapen-like kinase 1 (Homo sapiens) (UniProt Q8N4C8); test: Inhibition of ZC3 Lys2 labeling site in human A-375 cells at 0.5 uM by KiNativ Profiling analysis relative to control; assay type: cell-based
Sequence of Misshapen-like kinase 1 (Homo sapiens) (Q8N4C8 whole entry, looked up): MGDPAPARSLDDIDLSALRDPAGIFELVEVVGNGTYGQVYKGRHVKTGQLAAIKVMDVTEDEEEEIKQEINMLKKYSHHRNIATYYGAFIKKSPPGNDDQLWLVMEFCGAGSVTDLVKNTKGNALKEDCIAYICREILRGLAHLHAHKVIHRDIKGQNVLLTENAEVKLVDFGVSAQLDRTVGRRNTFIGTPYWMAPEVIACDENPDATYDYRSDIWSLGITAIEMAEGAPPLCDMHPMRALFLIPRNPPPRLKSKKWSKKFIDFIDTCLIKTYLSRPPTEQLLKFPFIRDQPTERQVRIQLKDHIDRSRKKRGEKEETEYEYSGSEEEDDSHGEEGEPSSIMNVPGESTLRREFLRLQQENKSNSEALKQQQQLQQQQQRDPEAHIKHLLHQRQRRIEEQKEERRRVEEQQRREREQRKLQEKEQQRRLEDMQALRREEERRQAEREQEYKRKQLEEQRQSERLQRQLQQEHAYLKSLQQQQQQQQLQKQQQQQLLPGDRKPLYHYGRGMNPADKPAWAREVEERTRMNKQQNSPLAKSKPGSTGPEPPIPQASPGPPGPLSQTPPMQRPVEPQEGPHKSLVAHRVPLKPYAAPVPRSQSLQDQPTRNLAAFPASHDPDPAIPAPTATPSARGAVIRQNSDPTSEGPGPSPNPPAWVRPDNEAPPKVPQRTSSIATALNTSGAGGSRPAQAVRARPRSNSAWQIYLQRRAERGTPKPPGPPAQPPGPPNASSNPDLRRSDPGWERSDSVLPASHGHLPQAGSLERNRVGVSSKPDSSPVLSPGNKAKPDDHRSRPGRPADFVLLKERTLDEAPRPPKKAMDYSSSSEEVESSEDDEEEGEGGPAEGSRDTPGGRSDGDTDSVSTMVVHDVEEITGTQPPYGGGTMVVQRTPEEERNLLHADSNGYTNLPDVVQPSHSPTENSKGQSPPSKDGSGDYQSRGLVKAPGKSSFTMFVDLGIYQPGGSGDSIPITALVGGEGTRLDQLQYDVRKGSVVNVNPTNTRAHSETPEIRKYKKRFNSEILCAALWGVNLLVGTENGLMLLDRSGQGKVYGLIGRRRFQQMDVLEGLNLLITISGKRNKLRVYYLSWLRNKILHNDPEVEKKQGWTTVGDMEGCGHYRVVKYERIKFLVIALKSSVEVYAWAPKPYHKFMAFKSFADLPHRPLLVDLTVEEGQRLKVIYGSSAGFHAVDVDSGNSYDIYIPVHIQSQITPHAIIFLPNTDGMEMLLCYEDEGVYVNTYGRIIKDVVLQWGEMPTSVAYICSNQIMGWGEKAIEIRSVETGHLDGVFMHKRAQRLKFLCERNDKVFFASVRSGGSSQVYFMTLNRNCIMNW

[4] = target: Tyrosine-protein kinase Fer (Homo sapiens, UniProt P16591); test: Inhibition of FER Lys1 labeling site in human A-375 cells at 5 uM by KiNativ Profiling analysis relative to control; assay type: cell-based
Sequence of Tyrosine-protein kinase Fer (P16591 whole entry, looked up): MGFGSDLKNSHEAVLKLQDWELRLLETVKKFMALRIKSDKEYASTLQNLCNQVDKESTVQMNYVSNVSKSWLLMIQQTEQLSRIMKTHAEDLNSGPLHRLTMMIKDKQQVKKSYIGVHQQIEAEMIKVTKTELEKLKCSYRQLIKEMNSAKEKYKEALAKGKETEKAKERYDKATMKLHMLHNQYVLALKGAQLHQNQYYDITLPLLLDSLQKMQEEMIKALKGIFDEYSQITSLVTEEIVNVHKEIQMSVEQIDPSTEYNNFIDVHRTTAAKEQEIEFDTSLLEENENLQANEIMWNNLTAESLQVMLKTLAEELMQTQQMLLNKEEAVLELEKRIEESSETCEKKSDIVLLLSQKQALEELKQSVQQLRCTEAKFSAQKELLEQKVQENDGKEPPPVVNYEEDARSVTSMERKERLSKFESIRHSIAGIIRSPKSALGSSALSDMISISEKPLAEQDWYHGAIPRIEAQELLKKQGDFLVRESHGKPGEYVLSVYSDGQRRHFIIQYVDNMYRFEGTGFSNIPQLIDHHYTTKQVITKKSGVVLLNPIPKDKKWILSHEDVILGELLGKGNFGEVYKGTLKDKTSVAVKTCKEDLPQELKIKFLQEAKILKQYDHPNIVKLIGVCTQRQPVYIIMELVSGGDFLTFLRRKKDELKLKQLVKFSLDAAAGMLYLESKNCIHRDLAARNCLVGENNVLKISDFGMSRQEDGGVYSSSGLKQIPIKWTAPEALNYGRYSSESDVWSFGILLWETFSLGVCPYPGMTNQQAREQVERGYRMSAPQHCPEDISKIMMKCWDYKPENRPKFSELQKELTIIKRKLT

[5] = target: T2, Interleukin-1 receptor-associated kinase 4 (Homo sapiens) (UniProt Q9NWZ3); test: Inhibition of IRAK4 Lys2 labeling site in human A-375 cells at 5 uM by KiNativ Profiling analysis relative to control; assay type: cell-based
T2 sequence (whole entry): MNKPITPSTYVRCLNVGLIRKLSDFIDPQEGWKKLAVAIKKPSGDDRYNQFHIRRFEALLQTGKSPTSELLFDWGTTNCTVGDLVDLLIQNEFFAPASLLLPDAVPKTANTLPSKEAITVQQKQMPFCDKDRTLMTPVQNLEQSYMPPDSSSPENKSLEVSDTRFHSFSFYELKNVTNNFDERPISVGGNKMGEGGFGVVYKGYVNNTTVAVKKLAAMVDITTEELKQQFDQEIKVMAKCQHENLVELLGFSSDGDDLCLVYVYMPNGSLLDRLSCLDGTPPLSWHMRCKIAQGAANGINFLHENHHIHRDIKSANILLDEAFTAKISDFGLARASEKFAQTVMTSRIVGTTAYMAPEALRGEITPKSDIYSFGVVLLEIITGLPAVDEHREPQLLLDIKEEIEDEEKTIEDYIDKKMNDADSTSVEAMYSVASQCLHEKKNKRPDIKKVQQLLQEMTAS
How it was run: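 Live A375 melanoma cells were treated with compound at 5 or 0.5 μM, then lysed. Lysates were labeled with a lysine-reactive ATP or ADP-biotin probe. Read-out was the compound's protection of kinase labeling sites from probe labeling (KiNativ).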

[6] = target: Mitogen-activated protein kinase 10 (Homo sapiens, UniProt P53779); test: Inhibition of JNK3 (unknown origin) Lys2 labeling site by KiNativ Profiling analysis
Sequence of Mitogen-activated protein kinase 10 (P53779 whole entry): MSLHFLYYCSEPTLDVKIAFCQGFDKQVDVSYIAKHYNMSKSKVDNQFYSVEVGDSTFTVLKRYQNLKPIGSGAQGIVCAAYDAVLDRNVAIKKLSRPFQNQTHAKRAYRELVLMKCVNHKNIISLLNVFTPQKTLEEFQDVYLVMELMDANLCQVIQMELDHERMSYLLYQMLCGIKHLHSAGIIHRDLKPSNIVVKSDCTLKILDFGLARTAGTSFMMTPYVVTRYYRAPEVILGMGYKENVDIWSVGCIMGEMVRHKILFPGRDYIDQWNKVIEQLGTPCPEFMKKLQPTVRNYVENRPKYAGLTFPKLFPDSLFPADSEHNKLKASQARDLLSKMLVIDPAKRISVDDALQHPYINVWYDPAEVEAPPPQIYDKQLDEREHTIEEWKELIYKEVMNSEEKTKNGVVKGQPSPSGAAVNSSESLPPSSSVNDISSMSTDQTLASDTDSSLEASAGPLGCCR

[7] = target: T3, Serine/threonine-protein kinase TAO3 (Homo sapiens) (UniProt Q9H2K8); test: Inhibition of TAO3 Lys2 labeling site in human A-375 cells at 0.5 uM by KiNativ Profiling analysis relative to control; assay type: cell-based
T3 sequence (whole entry): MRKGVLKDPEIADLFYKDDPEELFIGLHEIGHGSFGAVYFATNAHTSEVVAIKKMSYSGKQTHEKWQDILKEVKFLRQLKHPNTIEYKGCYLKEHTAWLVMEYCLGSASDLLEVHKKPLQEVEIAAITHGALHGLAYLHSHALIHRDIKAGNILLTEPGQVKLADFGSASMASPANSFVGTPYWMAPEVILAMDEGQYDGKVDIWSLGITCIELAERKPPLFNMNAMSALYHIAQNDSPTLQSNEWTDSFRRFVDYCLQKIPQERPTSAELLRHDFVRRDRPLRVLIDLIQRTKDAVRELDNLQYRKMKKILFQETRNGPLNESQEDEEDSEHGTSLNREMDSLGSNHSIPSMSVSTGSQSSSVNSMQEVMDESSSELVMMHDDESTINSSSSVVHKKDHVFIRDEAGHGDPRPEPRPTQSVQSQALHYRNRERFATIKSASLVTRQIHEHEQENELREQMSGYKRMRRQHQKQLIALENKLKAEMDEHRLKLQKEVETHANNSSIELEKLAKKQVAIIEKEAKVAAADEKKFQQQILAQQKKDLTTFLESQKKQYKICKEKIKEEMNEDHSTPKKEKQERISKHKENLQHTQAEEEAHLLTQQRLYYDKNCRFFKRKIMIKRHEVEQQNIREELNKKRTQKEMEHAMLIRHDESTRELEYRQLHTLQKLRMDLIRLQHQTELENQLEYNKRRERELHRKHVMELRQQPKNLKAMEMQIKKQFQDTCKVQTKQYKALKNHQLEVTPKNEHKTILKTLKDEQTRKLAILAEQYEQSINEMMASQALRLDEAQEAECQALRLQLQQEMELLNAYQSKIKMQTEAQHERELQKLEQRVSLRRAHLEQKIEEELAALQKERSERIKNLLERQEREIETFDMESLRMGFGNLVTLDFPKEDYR

[8] = target: Casein kinase I isoform epsilon (Homo sapiens) (UniProt P49674); test: Inhibition of CK1epsilon Lys2 labeling site in human A-375 cells at 0.05 uM by KiNativ Profiling analysis relative to control; assay type: cell-based
Sequence of Casein kinase I isoform epsilon (Homo sapiens) (P49674 whole entry, looked up, canonical isoform): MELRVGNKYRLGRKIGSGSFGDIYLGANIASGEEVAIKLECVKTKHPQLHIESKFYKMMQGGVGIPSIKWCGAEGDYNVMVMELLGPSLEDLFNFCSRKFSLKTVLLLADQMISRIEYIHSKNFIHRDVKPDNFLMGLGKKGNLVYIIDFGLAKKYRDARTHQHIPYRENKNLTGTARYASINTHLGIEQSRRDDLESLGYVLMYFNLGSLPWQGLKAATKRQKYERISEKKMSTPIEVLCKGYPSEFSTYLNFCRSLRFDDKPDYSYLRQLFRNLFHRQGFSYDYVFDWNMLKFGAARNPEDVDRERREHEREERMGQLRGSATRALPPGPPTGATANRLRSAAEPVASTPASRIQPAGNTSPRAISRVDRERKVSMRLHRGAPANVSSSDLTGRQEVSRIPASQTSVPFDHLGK

[9] = target: Serine/threonine-protein kinase WNK2 (Homo sapiens) (UniProt Q9Y3S1); test: Inhibition of Wnk2 ACT labeling site in human A-375 cells at 5 uM by KiNativ Profiling analysis relative to control; assay type: cell-based
[10] = target: Diacylglycerol kinase alpha (Homo sapiens) (UniProt P23743); test: Inhibition of DGKA ATP labeling site harbouring in human A-375 cells at 0.5 uM by KiNativ Profiling analysis relative to control; assay type: cell-based
How it was run: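 Live A375 melanoma cells were treated with compound at 0.5 or 5 μM, then lysed. Lysates were labeled with a lysine-reactive ATP or ADP-biotin probe. The read-out was protection of each kinase probe-labeling site from labeling, relative to control.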

[11] = target: Serine/threonine-protein kinase 26 (Homo sapiens) (UniProt Q9P289); test: Inhibition of MST4 Lys2 labeling site in human A-375 cells at 0.5 uM by KiNativ Profiling analysis relative to control; assay type: cell-based
Sequence of Serine/threonine-protein kinase 26 (Homo sapiens) (Q9P289 2-416 limits assumed): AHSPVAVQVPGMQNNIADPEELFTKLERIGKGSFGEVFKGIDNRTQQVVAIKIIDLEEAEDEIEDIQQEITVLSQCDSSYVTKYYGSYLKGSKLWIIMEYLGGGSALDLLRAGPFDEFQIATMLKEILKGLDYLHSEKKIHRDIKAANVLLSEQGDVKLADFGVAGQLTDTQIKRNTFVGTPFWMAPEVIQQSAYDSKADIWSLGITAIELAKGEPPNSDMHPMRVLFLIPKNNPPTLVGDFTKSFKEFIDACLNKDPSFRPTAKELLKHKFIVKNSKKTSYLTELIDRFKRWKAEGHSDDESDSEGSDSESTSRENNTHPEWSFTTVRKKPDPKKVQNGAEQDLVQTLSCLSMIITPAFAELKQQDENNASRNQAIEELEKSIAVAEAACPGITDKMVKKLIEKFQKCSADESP

Sequence of Calcium/calmodulin-dependent protein kinase type II subunit delta (Homo sapiens) (Q13557 whole entry): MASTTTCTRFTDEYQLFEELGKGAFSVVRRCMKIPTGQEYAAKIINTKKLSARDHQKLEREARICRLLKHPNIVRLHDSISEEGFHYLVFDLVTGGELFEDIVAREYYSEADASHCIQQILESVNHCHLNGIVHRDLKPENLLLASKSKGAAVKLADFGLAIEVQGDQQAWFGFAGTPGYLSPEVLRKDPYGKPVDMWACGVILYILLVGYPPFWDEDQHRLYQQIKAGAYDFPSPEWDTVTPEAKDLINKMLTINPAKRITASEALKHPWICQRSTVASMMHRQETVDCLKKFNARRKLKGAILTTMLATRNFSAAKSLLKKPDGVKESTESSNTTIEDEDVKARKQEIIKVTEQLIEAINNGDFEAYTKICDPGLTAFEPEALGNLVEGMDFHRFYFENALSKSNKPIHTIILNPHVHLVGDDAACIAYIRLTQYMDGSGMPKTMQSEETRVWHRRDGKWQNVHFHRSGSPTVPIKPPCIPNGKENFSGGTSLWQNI

SMILES	inhibition [1] [%]	IC50 (Ephrin type-B receptor 4) [nM]	inhibition [2] [%]	inhibition [3] [%]	inhibition [4] [%]	inhibition [5] [%]	IC50 [6] [µM]	inhibition [7] [%]	inhibition [8] [%]	inhibition [9] [%]	inhibition [10] [%]	inhibition [11] [%]
CCN1CCN(Cc2ccc(NC(=O)c3ccc(C)c(Oc4ccnc5[nH]ccc45)c3)cc2C(F)(F)F)CC1	8.7	999	12.6	70.8	98.1	-0.2	> 10	-5.6	-0.7	14.4	-9.4	12.5
CCN1CCN(Cc2ccc(NC(=O)c3ccc(C)c(/C=C/c4cnc5[nH]ccc5c4OC)c3)cc2C(F)(F)F)CC1	26	54	2.6	48.1	80.3	34.1	> 10	6.6	-9.6	-4.5	-8.3	9.8
